Molecules are shown by their SMILES. Active and inactive are the calls of the source. No cut-off for these calls is given here.

Assay [1] has as its target T1, Receptor-type tyrosine-protein kinase FLT3 (Homo sapiens, UniProt P36888).
T1 sequence (P36888 whole entry): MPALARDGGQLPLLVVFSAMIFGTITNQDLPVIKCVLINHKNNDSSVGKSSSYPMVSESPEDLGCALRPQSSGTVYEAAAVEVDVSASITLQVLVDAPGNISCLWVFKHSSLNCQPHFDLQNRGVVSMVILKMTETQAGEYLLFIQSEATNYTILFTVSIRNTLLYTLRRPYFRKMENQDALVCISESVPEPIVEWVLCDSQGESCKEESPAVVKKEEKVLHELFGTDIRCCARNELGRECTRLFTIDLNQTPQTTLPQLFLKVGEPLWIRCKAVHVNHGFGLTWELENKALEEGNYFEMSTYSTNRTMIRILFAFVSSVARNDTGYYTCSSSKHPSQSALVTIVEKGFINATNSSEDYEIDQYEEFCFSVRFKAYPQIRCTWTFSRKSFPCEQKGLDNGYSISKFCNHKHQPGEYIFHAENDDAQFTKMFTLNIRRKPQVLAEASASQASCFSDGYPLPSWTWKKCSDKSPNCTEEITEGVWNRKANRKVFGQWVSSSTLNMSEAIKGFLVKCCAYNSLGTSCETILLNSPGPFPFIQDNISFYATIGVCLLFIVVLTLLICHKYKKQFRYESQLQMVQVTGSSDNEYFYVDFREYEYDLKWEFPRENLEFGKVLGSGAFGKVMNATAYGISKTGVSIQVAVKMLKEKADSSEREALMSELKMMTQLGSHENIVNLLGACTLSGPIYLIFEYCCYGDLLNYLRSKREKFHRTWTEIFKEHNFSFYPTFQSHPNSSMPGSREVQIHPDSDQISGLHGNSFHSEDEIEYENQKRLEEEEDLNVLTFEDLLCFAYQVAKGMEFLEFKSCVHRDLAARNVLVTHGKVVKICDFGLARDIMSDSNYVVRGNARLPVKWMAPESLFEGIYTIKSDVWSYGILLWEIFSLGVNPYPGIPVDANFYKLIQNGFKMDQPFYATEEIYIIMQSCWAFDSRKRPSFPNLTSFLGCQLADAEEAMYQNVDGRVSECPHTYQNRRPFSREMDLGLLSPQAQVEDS
Nature of the assay: Inhibition of endogenous FLT3 in EOL1 cells. It is filed as cell-based.

Assay [2] has as its target Platelet-derived growth factor receptor (Mus musculus, UniProt P05622+P26618). Nature of the assay: Inhibition of endogenous PDGFR in Swiss3T3 fibroblasts.
Assay [3] concerns the target T1, Receptor-type tyrosine-protein kinase FLT3. Nature of the assay: Inhibition of human FLT3.
For assay [4], the target named is Platelet-derived growth factor receptor beta (Homo sapiens, UniProt P09619). Briefly: Inhibition of human PDGFR beta.
Assay [5] has as its target Tyrosine-protein kinase ABL1 (Homo sapiens, UniProt P00519). Nature of the assay: Inhibition of recombinant Abl. An outline of the steps:
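0.5 µg GST-c-Abl catalytic domain preincubated 10 min on ice with inhibitor (DMSO stock) in 50 mM Tris-HCl pH 7.5, 10 mM MgCl₂, 10 µM orthovanadate, 1 mM DTT; [³²Pγ]ATP, final ATP 111 nM, 30 °C 30 min; SDS-PAGE; autophosphorylation radioactivity normalized to Coomassie-stained protein.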

In a further assay the target is Bcr/Abl fusion protein (Homo sapiens, UniProt P00519). Nature of the assay: Inhibition of oncogenic Bcr-Abl kinase in K562 cells. The assay is classed as cell-based. In a few lines:
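K562 cells, 2 × 10⁶ in 1 mL serum-free RPMI1640, inhibitor or 1% DMSO at 37 °C for 2 h; lysates immunoblotted with anti-pAbl and anti-Abl to gauge Bcr-Abl autophosphorylation.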

The target of assay [6] is Mast/stem cell growth factor receptor Kit (Homo sapiens) (UniProt P10721). Briefly: Inhibition of DNA synthesis in IL3 dependent FDC-P1 cells expressing KIT D814V mutant. The assay is classed as functional, cell-based. In a few lines: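 Parental FDC-P1 cells or FDC-P1 lines expressing KIT variants treated 42 h with compound, with or without IL-3 or stem cell factor; DNA synthesis measured as [³H]thymidine incorporation.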
Sequence of Mast/stem cell growth factor receptor Kit (Homo sapiens) (P10721 whole entry): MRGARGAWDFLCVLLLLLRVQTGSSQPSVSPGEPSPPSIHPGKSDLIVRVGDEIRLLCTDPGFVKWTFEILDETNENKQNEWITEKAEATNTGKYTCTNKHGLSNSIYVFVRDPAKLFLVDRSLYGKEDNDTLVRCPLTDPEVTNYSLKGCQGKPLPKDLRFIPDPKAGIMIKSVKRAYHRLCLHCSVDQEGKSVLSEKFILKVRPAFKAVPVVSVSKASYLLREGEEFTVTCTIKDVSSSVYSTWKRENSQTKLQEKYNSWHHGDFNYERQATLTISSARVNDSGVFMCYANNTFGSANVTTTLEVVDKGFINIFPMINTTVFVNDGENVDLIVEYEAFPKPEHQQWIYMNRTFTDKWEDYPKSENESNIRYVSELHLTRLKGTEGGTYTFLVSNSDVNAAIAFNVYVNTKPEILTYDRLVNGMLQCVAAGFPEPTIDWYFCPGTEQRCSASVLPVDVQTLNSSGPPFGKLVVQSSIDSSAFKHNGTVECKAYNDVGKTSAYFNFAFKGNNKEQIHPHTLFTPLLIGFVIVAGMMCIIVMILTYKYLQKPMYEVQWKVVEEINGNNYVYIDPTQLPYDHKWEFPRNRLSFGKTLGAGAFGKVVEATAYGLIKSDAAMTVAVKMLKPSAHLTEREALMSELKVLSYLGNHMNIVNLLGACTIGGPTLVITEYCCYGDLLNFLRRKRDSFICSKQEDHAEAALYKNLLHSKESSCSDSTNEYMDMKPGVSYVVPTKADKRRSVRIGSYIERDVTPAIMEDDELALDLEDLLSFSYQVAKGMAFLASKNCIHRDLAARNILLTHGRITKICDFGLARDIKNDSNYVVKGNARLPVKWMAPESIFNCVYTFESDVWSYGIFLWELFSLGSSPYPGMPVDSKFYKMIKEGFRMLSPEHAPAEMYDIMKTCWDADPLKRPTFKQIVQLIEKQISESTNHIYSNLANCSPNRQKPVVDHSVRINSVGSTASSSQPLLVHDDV

Sequence of Platelet-derived growth factor receptor beta (P09619 whole entry): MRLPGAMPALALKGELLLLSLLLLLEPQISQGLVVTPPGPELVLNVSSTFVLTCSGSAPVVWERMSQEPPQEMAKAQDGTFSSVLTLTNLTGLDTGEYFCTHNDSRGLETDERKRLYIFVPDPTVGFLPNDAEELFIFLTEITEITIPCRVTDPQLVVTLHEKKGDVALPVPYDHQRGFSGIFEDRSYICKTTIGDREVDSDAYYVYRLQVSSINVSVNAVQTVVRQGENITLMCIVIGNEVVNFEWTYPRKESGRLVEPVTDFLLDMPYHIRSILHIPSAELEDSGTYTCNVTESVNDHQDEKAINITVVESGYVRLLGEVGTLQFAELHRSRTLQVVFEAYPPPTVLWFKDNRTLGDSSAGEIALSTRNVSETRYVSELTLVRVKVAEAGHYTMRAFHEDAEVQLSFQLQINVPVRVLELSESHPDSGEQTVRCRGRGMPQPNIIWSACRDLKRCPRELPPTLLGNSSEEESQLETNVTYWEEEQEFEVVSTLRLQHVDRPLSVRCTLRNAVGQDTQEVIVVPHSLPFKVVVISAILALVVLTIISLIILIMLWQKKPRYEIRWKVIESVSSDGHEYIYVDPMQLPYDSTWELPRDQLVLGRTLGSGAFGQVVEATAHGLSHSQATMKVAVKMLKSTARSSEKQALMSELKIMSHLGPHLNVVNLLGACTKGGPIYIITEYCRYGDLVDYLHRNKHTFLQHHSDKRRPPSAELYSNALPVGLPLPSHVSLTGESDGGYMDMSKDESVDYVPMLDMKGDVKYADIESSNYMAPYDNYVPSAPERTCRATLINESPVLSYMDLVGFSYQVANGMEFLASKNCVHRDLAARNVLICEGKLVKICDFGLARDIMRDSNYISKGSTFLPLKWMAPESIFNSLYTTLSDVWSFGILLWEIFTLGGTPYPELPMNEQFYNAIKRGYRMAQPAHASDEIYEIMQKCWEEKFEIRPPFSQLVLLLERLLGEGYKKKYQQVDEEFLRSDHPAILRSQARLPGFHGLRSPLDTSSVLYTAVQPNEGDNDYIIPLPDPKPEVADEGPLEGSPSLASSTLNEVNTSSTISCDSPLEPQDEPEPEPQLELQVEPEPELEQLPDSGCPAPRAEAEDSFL
Sequence of Tyrosine-protein kinase ABL1 (P00519 whole entry, the tested form may be a part): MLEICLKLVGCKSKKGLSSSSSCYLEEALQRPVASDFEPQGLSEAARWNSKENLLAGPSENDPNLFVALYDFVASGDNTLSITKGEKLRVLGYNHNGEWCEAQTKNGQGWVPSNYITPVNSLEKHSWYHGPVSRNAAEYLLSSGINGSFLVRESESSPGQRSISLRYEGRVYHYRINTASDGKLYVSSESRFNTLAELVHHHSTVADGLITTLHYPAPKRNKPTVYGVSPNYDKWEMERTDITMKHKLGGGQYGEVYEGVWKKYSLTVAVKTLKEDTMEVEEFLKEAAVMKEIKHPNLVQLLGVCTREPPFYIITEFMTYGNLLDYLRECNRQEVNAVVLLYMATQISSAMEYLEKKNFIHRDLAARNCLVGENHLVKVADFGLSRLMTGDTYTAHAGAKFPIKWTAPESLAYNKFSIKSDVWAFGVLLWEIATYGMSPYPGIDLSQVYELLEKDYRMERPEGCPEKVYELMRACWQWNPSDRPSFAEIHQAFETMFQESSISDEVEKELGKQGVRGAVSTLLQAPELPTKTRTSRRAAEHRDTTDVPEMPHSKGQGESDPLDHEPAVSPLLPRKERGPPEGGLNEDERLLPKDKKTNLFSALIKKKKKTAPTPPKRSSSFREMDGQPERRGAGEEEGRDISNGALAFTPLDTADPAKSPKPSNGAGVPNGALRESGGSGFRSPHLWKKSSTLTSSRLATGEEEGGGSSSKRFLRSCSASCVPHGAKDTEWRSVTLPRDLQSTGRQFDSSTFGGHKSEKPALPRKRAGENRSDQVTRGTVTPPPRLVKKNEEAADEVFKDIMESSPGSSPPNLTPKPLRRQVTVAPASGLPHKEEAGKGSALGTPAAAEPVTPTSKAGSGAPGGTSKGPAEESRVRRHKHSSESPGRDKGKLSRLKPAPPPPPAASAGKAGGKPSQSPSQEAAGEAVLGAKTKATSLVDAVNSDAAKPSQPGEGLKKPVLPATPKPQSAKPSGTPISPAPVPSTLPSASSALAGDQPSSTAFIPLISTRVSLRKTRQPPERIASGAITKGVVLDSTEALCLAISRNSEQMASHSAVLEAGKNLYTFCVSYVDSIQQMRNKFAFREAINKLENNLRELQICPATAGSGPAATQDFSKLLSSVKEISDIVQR
Sequence of Bcr/Abl fusion protein (P00519 whole entry, the tested form may be a part): as above
Sequence of Bcr/Abl fusion protein (P11274 whole entry, further chain, the tested form may be a part): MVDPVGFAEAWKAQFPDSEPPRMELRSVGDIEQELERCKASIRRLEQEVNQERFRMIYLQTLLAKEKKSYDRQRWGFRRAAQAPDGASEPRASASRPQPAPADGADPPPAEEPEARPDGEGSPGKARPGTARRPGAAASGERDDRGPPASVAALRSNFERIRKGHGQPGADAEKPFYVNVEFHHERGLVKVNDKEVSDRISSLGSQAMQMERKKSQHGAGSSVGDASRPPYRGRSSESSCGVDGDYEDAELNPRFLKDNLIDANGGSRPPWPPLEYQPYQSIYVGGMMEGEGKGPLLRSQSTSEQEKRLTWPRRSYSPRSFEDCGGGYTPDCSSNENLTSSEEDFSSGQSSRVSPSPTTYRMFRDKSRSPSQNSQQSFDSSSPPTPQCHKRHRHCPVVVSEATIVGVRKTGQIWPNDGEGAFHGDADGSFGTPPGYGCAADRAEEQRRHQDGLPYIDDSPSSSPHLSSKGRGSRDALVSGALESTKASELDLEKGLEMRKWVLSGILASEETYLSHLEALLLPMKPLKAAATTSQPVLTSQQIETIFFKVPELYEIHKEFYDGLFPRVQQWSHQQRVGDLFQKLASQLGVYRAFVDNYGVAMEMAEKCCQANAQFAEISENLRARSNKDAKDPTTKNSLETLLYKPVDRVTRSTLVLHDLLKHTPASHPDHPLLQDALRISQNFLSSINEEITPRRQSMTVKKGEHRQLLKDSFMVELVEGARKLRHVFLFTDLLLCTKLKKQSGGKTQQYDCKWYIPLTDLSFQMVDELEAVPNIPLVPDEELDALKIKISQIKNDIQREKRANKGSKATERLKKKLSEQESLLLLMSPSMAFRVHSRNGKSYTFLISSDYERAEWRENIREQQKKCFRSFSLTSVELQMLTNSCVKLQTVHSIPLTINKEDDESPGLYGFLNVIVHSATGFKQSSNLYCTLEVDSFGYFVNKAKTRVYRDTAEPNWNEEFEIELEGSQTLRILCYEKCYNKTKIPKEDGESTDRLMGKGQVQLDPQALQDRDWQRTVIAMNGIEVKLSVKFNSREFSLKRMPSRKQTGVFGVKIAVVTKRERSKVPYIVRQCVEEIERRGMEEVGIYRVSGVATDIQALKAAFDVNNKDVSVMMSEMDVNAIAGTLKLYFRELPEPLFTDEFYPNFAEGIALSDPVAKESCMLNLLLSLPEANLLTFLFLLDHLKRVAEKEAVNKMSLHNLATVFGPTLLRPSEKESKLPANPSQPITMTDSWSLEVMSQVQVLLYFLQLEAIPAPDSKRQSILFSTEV

What is called IC50 is the concentration needed to halve the response being measured. In the case of `O=C(c1cc2cc(O)ccc2[nH]1)c1cc2cccc(F)c2[nH]1`, the IC50 in assay [1] is greater than 30000 nM; in assay [2], 4800 nM. As to `COc1ccc2cc(C(=O)c3cc4cc(O)ccc4[nH]3)[nH]c2c1`, the half-maximal inhibitory concentration (IC50) in assay [2] was found to be 650 nM.

Turning to `COc1ccc2cc(C(=O)c3cc4cc(OCCN(C)C)ccc4[nH]3)[nH]c2c1`, the half-maximal inhibitory concentration (IC50) in assay [2] is 2800 nM.

In assay [2], `COc1cccc2cc(C(=O)c3cc4cc(O)ccc4[nH]3)[nH]c12` showed a concentration for half-maximal inhibition (IC50) of 2900 nM. Same read-out and setting: the figure for `COc1ccc2[nH]c(C(=O)c3cc4ccc(C)cc4[nH]3)cc2c1` is 510 nM. In the case of `COc1ccc2[nH]c(C(=O)c3cc4cc(C)ccc4[nH]3)cc2c1`, the IC50 in assay [2] was greater than 30000 nM. The compound `O=C(c1cc2cc(F)ccc2[nH]1)c1cc2cc(OCCN3CCCCC3)ccc2[nH]1` gave a 50% inhibitory concentration (IC50) in assay [2] of 500 nM.

Consider `O=C(c1cc2cc(O)ccc2[nH]1)c1cc2c(Cl)cccc2[nH]1`, for which, in assay [2], the IC50 was found to be 500 nM. The same measure, in the same setting: the figure for `O=C(c1cc2ccccc2[nH]1)c1cc2ccccc2[nH]1` is 1000 nM; for `Cc1ccc2cc(C(=O)c3cc4cc(O)ccc4[nH]3)[nH]c2c1` it is 580 nM. For `COc1ccc2[nH]c(C(=O)c3cc4c(F)cccc4[nH]3)cc2c1`, the IC50 in assay [2] came to 8100 nM. On to `O=C(c1cc2cc(O)ccc2[nH]1)c1cc2cc(O)ccc2[nH]1`, for which the IC50 in assay [1] stood at 40 nM; in assay [2] it was 300 nM; in assay [3], 33 nM; in assay [4], 171 nM; in assay [5] it was 1300 nM; against Bcr/Abl fusion protein it was 4200 nM.

Take `Cc1cccc2[nH]c(C(=O)c3cc4cc(OCCN5CCCCC5)ccc4[nH]3)cc12`: the values for the IC50 in assay [2] and in assay [4] were 10000 nM and 1200 nM, respectively.

In assay [2], `COc1ccc2[nH]c(C(=O)c3cc4c(Cl)cccc4[nH]3)cc2c1` registered a half-maximal inhibitory concentration (IC50) greater than 30000 nM. `COc1ccc2[nH]c(C(=O)c3cc4cc(Br)ccc4[nH]3)cc2c1`: 8500 nM corresponded to half-maximal inhibition in assay [2] (IC50). For `COc1cccc2[nH]c(C(=O)c3cc4ccccc4[nH]3)cc12`, in assay [2], the IC50 is 1500 nM. The same measure, in the same setting: the figure for `O=C(c1cc2cc(O)ccc2[nH]1)c1cc2ccc(F)cc2[nH]1` is 590 nM; for `COc1ccc2[nH]c(C(=O)c3cc4c(C)cccc4[nH]3)cc2c1` it is 4030 nM. `O=C(c1cc2ccccc2[nH]1)c1cc2cc(O)ccc2[nH]1`: the IC50 is 570 nM in assay [1] and 200 nM in assay [2].

Take `O=C(c1cc2cc(O)ccc2[nH]1)c1cc2c(F)cccc2[nH]1`: 620 nM corresponded to half-maximal inhibition in assay [2] (IC50).

`COc1ccc2cc(C(=O)c3cc4cc(OCCN5CCCCC5)ccc4[nH]3)[nH]c2c1`: in assay [2], half-maximal inhibition (IC50) required 1000 nM. The same measure, in the same setting: for `O=C(c1cc2cc(O)ccc2[nH]1)c1cc2cc(F)ccc2[nH]1` the value was 730 nM; for `COc1ccc2cc(C(=O)c3cc4cc(OCc5ccccc5)ccc4[nH]3)[nH]c2c1`, greater than 30000 nM. In the case of `COc1ccc2[nH]c(Cc3cc4cc(F)ccc4[nH]3)cc2c1`, the IC50 in assay [1] and in assay [2] was greater than 30000 nM in each case. In the case of `COc1ccc2[nH]c(C(=O)c3cc4ccc(F)cc4[nH]3)cc2c1`, the IC50 in assay [2] came out at 840 nM.

Consider `O=C(c1cc2cc(O)ccc2[nH]1)c1cc2c(Br)cccc2[nH]1`, for which the IC50 in assay [2] came to 6100 nM. With `Cc1cc2ncc(-c3ccccc3)nc2cc1C` [AG1295], the values for the 50% inhibitory concentration (IC50) in assay [1] and in assay [2] were 1100 nM and 5400 nM, respectively.

On to `COc1ccc2[nH]c(Cc3cc4ccccc4[nH]3)cc2c1`, for which the IC50 in assay [1] and in assay [2] was greater than 30000 nM each time. `COc1ccc2[nH]c(C(=O)c3cc4cc(F)ccc4[nH]3)cc2c1` yielded an IC50 in assay [2] of 400 nM. For the compound `COc1ccc2[nH]c(C(=O)c3cc4cc(Cl)ccc4[nH]3)cc2c1`, the IC50 in assay [2] was 2500 nM. For `COc1cccc2[nH]c(C(=O)c3cc4cc(O)ccc4[nH]3)cc12`, in assay [2], it took 960 nM to reach half-maximal inhibition (IC50). In the case of `O=C(c1cc2cc(F)ccc2[nH]1)c1cc2cc(OCc3ccccc3)ccc2[nH]1`, the IC50 was greater than 30000 nM in assay [1] and 5800 nM in assay [2]. `Cc1cccc2[nH]c(C(=O)c3cc4cc(F)ccc4[nH]3)cc12` displayed an IC50 in assay [2] of 1200 nM. Turning to `COc1ccc2[nH]c(C(=O)c3cc4ccc(Cl)cc4[nH]3)cc2c1`, the IC50 in assay [2] stood at 200 nM; in assay [4], 55 nM. Turning to `O=C(c1cc2ccccc2[nH]1)c1cc2cc(Oc3ccccc3)ccc2[nH]1`, the IC50 in assay [2] was found to be 10000 nM. For `O=C(c1cc2ccccc2[nH]1)c1cc2cc(F)ccc2[nH]1`, 760 nM corresponded to half-maximal inhibition in assay [2] (IC50). In assay [2], `CCc1cccc2cc(C(=O)c3cc4cc(O)ccc4[nH]3)[nH]c12` yielded an IC50 of 4400 nM. Regarding `Cc1cccc2[nH]c(C(=O)c3cc4cc(O)ccc4[nH]3)cc12`, the figures for the IC50 in assay [2] and in assay [4] were 960 nM and 458 nM, respectively. In addition, in assay [6], the outcome was inactive.

For the compound `Cc1ccc2[nH]c(C(=O)c3cc4cc(O)ccc4[nH]3)cc2c1`, it took 3500 nM to reach half-maximal inhibition in assay [2] (IC50).

With `COc1ccc2[nH]c(C(=O)c3cc4cccc(Cl)c4[nH]3)cc2c1`, the IC50 in assay [1] and in assay [2] was greater than 30000 nM in each case.

For the origin of these results see ChEMBL document CHEMBL1147798, “Novel bis(1H-indol-2-yl)methanones as potent inhibitors of FLT3 and platelet-derived growth factor receptor tyrosine kinase” (J Med Chem, 2006).
